This note sets out measurements from PubChem BioAssay AID2522 (Broad Institute, 2010).

The assay concerns human washed platelets, A23187-induced P-selectin, flow cytometry. Put plainly: inhibitors of A23187-stimulated platelet P-selectin exposure, selectivity assay, cell-based, fluorescence, flow cytometry, platelets (AID 2522). The note with it: at 30 µM, stronger effect = higher value. In short, it runs like this: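 Assay system – platelets, A23187-induced surface P-selectin expression · Also added – Ca2+ ionophore A23187 at 10 µM, 15 min stimulation · Times – 20 min compound pre-incubation, 15 min A23187, 20 min staining · Signal – flow cytometry with PE-labeled anti-P-selectin antibody · Dosing – single compound dose of 30 µM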

Inconclusive results are not listed. Calls of active or inactive are those of the source.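 Rule for the calls: active = mean inhibition at 30 µM above 50% in every run; inconclusive = inhibition above 50% in some runs but not in others; inactive = inhibition at most 50% in every run.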

`C/C(=N/NC(=O)C1CCCC1)c1ccc(NC(=O)C(F)(F)F)cc1`: the inhibition is 6% (inactive). Besides, the inhibition (measured here: inhibition, second run) was 1%.
